Article PMC9926436 (Doklady. Biochemistry and Biophysics, 2023)

Tests used:
[1] = system: human cytomegalovirus (HCMV), strain Davis; type: cell-based; conditions: Human betaherpesvirus 5, HEL, read-out: Antiviral activity, EC50, Davis
Procedure, shortened: (§1)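 HEL (human embryonic lung) cell cultures infected with HCMV strain AD-169 or Davis. Antiviral activity scored as inhibition of virus-induced cytopathic effect or of plaque formation.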

[2] = Cytostatic activity, cell growth; type: cell-based; conditions: human, human embryonic lung (HEL) cells
Procedure, shortened: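 Cytostatic assay in HEL cells. Value is the cytotoxic concentration needed to reduce cell growth by 50%.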

[3] = system: HCMV (strains AD-169 and Davis); assay: Anti-HCMV activity in HEL cells, text statements not split by strain; type: cell-based, human cytomegalovirus; conditions: qualitative statement
Procedure, shortened: as §1

For `Nc1ccn(C[C@@H](CO)OCP(=O)(O)O)c(=O)n1` [Cidofovir, cidofovir], the EC50 [1] was 1.49 µM and the CC50 [2] was > 300 µM.
In the case of `O=c1ccn(Cc2cccc3ccccc23)c(=O)n1CCCCCOc1ccc(Br)cc1` [Compound 27, 3-[5-(4-Bromophenoxy)pentyl]-1-(naphthalen-1-ylmethyl)uracil], the EC50 [1] is reported as 44.7 µM and the “Anti-HCMV activity in words” value [3] is reported as “more than one order of magnitude less active”.
With `Nc1nc(O)c2ncn(COC(CO)CO)c2n1` [Ganciclovir, ganciclovir] the EC50 [1] was 9.21 µM and the CC50 [2] was > 350 µM.
For `O=c1c2ccccc2n(CCCCCOc2ccc(Br)cc2)c(=O)n1Cc1cccc2ccccc12` [Compound 24, 1-[5-(4-bromophenoxy)pentyl]-3-(naphthalen-1-ylmethyl)quinazolin-2,4(1H,3H)-dione], the EC50 [1] was > 100 µM and the “Anti-HCMV activity in words” value [3] was “inactive”.
